What was measured:
[1] = Drug recovery in urine of female cynomolgus monkey at 6 mg/kg, po administered as single dose during 0 to 336 hrs by liquid scintillation counting; format: ADME, organism-based, Macaca fascicularis; parameters: dose 6 mg/kg, dosed compound name [14C]Sunitinib, route oral; settings: in vivo
[2] = Drug recovery in feces of male cynomolgus monkey at 6 mg/kg, po administered as single dose during 0 to 336 hrs by liquid scintillation counting; format: ADME, organism-based, Macaca fascicularis; parameters: dose 6 mg/kg, dosed compound name [14C]Sunitinib, route oral; settings: in vivo
Blood [3] = assay: Drug concentration in male Lister Hooded pigmented rat blood assessed as radioactivity per gram of tissue at 20 mg/kg administered as single dose via gastric gavage measured after 24 hrs by autoradiographic analysis; format: ADME, organism-based; parameters: dose 20 mg/kg, dosed compound name [14C]Sunitinib; settings: in vivo, po
[4] = Drug concentration in female albino rat brown fat assessed as radioactivity per gram of tissue at 20 mg/kg administered as single dose via gastric gavage measured after 3 hrs by autoradiographic analysis; format: ADME, organism-based, Brown adipose tissue; parameters: dose 20 mg/kg, dosed compound name [14C]Sunitinib; settings: in vivo, po
Outline: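 Sprague Dawley (albino) and Lister Hooded (pigmented) rats, ca 7-8 weeks old, 179-310 g, acclimated 7 days. Single gavage dose of [14C]sunitinib L-malate (15 mg freebase/kg, 100 µCi/kg). One male and one female killed by CO2 per time point: albino at 3, 6, 24, 72, 168 h; pigmented at 24, 72, 168, 336 h. Carcasses frozen in solid CO2/hexane, 30 µm sagittal sections freeze-dried. Tissue radioactivity read by quantitative whole-body autoradiography against regression of standards, mean background subtracted.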

[5] = Drug concentration in female albino rat salivary gland assessed as radioactivity per gram of tissue at 20 mg/kg administered as single dose via gastric gavage measured after 3 hrs by autoradiographic analysis; format: ADME, organism-based; parameters: dose 20 mg/kg, dosed compound name [14C]Sunitinib; settings: in vivo, po
Outline: (§1)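 Sprague Dawley albino rats, ca 7-8 weeks old, dosed once by gastric gavage with [14C]sunitinib L-malate (15 mg freebase/kg, 100 µCi/kg). One male and one female killed by CO2 at 3, 6, 24, 72 and 168 h. Carcasses frozen in solid CO2/hexane, embedded and cut into 30 µm sagittal sections, then freeze-dried. Radioactivity quantified by whole-body autoradiography against standards by regression, background subtracted.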

Lung [6] = assay: Drug concentration in female albino rat lung assessed as radioactivity per gram of tissue at 20 mg/kg administered as single dose via gastric gavage measured after 3 hrs by autoradiographic analysis; format: ADME, organism-based; parameters: dose 20 mg/kg, dosed compound name [14C]Sunitinib; settings: in vivo, po; outline: as §1
[7] = Drug concentration in female albino rat lymph node assessed as radioactivity per gram of tissue at 20 mg/kg administered as single dose via gastric gavage measured after 3 hrs by autoradiographic analysis; format: ADME, organism-based; parameters: dose 20 mg/kg, dosed compound name [14C]Sunitinib; settings: in vivo, po; outline: as §1
Large intestine [8] = assay: Drug concentration in male Lister Hooded pigmented rat large intestine assessed as radioactivity per gram of tissue at 20 mg/kg administered as single dose via gastric gavage measured after 24 hrs by autoradiographic analysis; format: ADME, organism-based; parameters: dose 20 mg/kg, dosed compound name [14C]Sunitinib; settings: in vivo, po
Lung [9] = assay: Drug concentration in male Lister Hooded pigmented rat lung assessed as radioactivity per gram of tissue at 20 mg/kg administered as single dose via gastric gavage measured after 24 hrs by autoradiographic analysis; format: ADME, organism-based; parameters: dose 20 mg/kg, dosed compound name [14C]Sunitinib; settings: in vivo, po
Kidney = assay: Drug concentration in male albino rat kidney assessed as radioactivity per gram of tissue at 20 mg/kg administered as single dose via gastric gavage measured after 6 hrs by autoradiographic analysis; format: ADME, organism-based; parameters: dose 20 mg/kg, dosed compound name [14C]Sunitinib; settings: in vivo, po
Spleen = assay: Drug concentration in female albino rat spleen assessed as radioactivity per gram of tissue at 20 mg/kg administered as single dose via gastric gavage measured after 6 hrs by autoradiographic analysis; format: ADME, organism-based; parameters: dose 20 mg/kg, dosed compound name [14C]Sunitinib; settings: in vivo, po
[10] = Drug concentration in female albino rat bladder assessed as radioactivity per gram of tissue at 20 mg/kg administered as single dose via gastric gavage measured after 6 hrs by autoradiographic analysis; format: ADME, organism-based, Urinary bladder; parameters: dose 20 mg/kg, dosed compound name [14C]Sunitinib; settings: in vivo, po
Outline: (§2)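 Sprague Dawley (albino) rats, ca 7-8 weeks old, received a single gastric-gavage dose of [14C]sunitinib L-malate at 20 mg/kg (15 mg freebase/kg, 100 µCi/kg). One animal per sex killed by CO2 at 3, 6, 24, 72 and 168 h, then frozen in CO2/hexane. 30 µm sagittal sections were cut and freeze-dried. Radioactivity per gram quantified by whole-body autoradiography using regression against standards. LOQ 0.04–0.06 µg freebase equiv/g.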

Heart = assay: Drug concentration in female albino rat heart assessed as radioactivity per gram of tissue at 20 mg/kg administered as single dose via gastric gavage measured after 6 hrs by autoradiographic analysis; format: ADME, organism-based; parameters: dose 20 mg/kg, dosed compound name [14C]Sunitinib; settings: in vivo, po; outline: as §1
Adrenal = assay: Drug concentration in male Lister Hooded pigmented rat adrenal assessed as radioactivity per gram of tissue at 20 mg/kg administered as single dose via gastric gavage measured after 336 hrs by autoradiographic analysis; format: ADME, organism-based; parameters: dose 20 mg/kg, dosed compound name [14C]Sunitinib; settings: in vivo, po
[11] = Drug concentration in female Lister Hooded pigmented rat brown fat assessed as radioactivity per gram of tissue at 20 mg/kg administered as single dose via gastric gavage measured after 24 hrs by autoradiographic analysis; format: ADME, organism-based, Brown adipose tissue; parameters: dose 20 mg/kg, dosed compound name [14C]Sunitinib; settings: in vivo, po
Outline: (§3)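 Lister Hooded (pigmented) rats, ca 7-8 weeks old, acclimated 7 days, given [14C]sunitinib L-malate by gastric gavage at 20 mg/kg (15 mg freebase/kg, 100 µCi/kg). One male and one female killed by CO2 at 24, 72, 168 and 336 h. Carcasses frozen in solid CO2/hexane and embedded in frozen cellulose. 30 µm sagittal cryosections were freeze-dried. Tissue radioactivity measured by quantitative whole-body autoradiography against calibration standards, with background subtracted.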

Small intestine = assay: Drug concentration in male albino rat small intestine assessed as radioactivity per gram of tissue at 20 mg/kg administered as single dose via gastric gavage measured after 24 hrs by autoradiographic analysis; format: ADME, organism-based; parameters: dose 20 mg/kg, dosed compound name [14C]Sunitinib; settings: in vivo, po
Large intestine [12] = assay: Drug concentration in male albino rat large intestine assessed as radioactivity per gram of tissue at 20 mg/kg administered as single dose via gastric gavage measured after 72 hrs by autoradiographic analysis; format: ADME, organism-based; parameters: dose 20 mg/kg, dosed compound name [14C]Sunitinib; settings: in vivo, po
[13] = Drug concentration in female albino rat preputial gland assessed as radioactivity per gram of tissue at 20 mg/kg administered as single dose via gastric gavage measured after 24 hrs by autoradiographic analysis; format: ADME, organism-based; parameters: dose 20 mg/kg, dosed compound name [14C]Sunitinib; settings: in vivo, po; outline: as §1
[14] = Drug concentration in male albino rat thyroid gland assessed as radioactivity per gram of tissue at 20 mg/kg administered as single dose via gastric gavage measured after 6 hrs by autoradiographic analysis; format: ADME, organism-based; parameters: dose 20 mg/kg, dosed compound name [14C]Sunitinib; settings: in vivo, po
[15] = Drug concentration in male albino rat bladder assessed as radioactivity per gram of tissue at 20 mg/kg administered as single dose via gastric gavage measured after 24 hrs by autoradiographic analysis; format: ADME, organism-based, Urinary bladder; parameters: dose 20 mg/kg, dosed compound name [14C]Sunitinib; settings: in vivo, po
[16] = Drug concentration in male albino rat lachrymal gland assessed as radioactivity per gram of tissue at 20 mg/kg administered as single dose via gastric gavage measured after 24 hrs by autoradiographic analysis; format: ADME, organism-based; parameters: dose 20 mg/kg, dosed compound name [14C]Sunitinib; settings: in vivo, po
Blood [17] = assay: Drug concentration in female albino rat blood assessed as radioactivity per gram of tissue at 20 mg/kg administered as single dose via gastric gavage measured after 24 hrs by autoradiographic analysis; format: ADME, organism-based; parameters: dose 20 mg/kg, dosed compound name [14C]Sunitinib; settings: in vivo, po; outline: as §2
[18] = Drug concentration in female Lister Hooded pigmented rat skeletal muscle assessed as radioactivity per gram of tissue at 20 mg/kg administered as single dose via gastric gavage measured after 24 hrs by autoradiographic analysis; format: ADME, organism-based; parameters: dose 20 mg/kg, dosed compound name [14C]Sunitinib; settings: in vivo, po; outline: as §3
[19] = Drug concentration in female Lister Hooded pigmented rat eye assessed as radioactivity per gram of tissue at 20 mg/kg administered as single dose via gastric gavage measured after 336 hrs by autoradiographic analysis; format: ADME, organism-based; parameters: dose 20 mg/kg, dosed compound name [14C]Sunitinib; settings: in vivo, po; outline: as §3
Zone of skin = assay: Drug concentration in female Lister Hooded pigmented rat abdomen skin assessed as radioactivity per gram of tissue at 20 mg/kg administered as single dose via gastric gavage measured after 336 hrs by autoradiographic analysis; format: ADME, organism-based; parameters: dose 20 mg/kg, dosed compound name [14C]Sunitinib; settings: in vivo, po
Outline: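 Pigmented Lister Hooded rats, 7-8 weeks old, received [14C]sunitinib L-malate by gavage at 20 mg/kg (15 mg freebase/kg, 100 µCi/kg). One rat per sex was killed by CO2 at each of 24, 72, 168 and 336 h. Carcasses were frozen in solid CO2/hexane and cut into 30 µm sagittal sections, then freeze-dried. Tissue radioactivity was quantified by whole-body autoradiography calibrated against standards by regression (LOQ 0.04–0.06 µg eq/g).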

## CCN(CC)CCNC(=O)c1c(C)[nH]c(/[14CH]=C2\C(=O)Nc3ccc(F)cc32)c1C.O=C(O)C[C@H](O)C(=O)O
[1]
  Radiolabel recovery: 6.1%
[2]
  Radiolabel recovery: 87.3%
Blood [3]
  Radiolabel recovery: 0.16 ugequiv
[4]
  Radiolabel recovery: 10.63 ugequiv
[5]
  Radiolabel recovery: 27.64 ugequiv
Lung [6]
  Radiolabel recovery: 28.98 ugequiv
[7]
  Radiolabel recovery: 12.39 ugequiv
Large intestine [8]
  Radiolabel recovery: 0.69 ugequiv
Lung [9]
  Radiolabel recovery: 1.55 ugequiv
Kidney
  Radiolabel recovery: 9.43 ugequiv
Spleen
  Radiolabel recovery: 27.96 ugequiv
[10]
  Radiolabel recovery: 6.2 ugequiv
Heart
  Radiolabel recovery: 6.18 ugequiv
Adrenal
  Radiolabel recovery: 0.16 ugequiv
[11]
  Radiolabel recovery: 0.73 ugequiv
Small intestine
  Radiolabel recovery: 1.55 ugequiv
Large intestine [12]
  Radiolabel recovery: 0.08 ugequiv
[13]
  Radiolabel recovery: 5.79 ugequiv
[14]
  Radiolabel recovery: 18.76 ugequiv
[15]
  Radiolabel recovery: 0.35 ugequiv
[16]
  Radiolabel recovery: 4.7 ugequiv
Blood [17]
  Radiolabel recovery: 0.19 ugequiv
[18]
  Radiolabel recovery: 0.25 ugequiv
[19]
  Radiolabel recovery: 56.9 ugequiv
Zone of skin
  Radiolabel recovery: 0.36 ugequiv

— ChEMBL document CHEMBL3525900, “Pharmacokinetics, distribution, and metabolism of [14C]sunitinib in rats, monkeys, and humans” (Drug Metab Dispos, 2012)
